Common to all, as to assay type: functional
The species entered for assay [1] is Mus musculus. Kind of assay: The maximal effect induced by an agonist expressed as percent inhibition of electrically induced twitches; Inactive at 10 uM. Put shortly: (§1)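 Vas deferens from Swiss male mice (25–30 g), prepared per Hughes, in Mg2+-free Krebs (95% O2/5% CO2, pH 7.4) at 33 °C, 0.3 g resting tension. Field stimulation via platinum ring electrodes: supramaximal 1-ms pulses, 0.1 Hz. Isotonic twitch recording. After ~2 h equilibration, cumulative concentration–response curves in 0.5 log steps. Mean ± SEM of at least four experiments; pEC50 with 95% confidence limits.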

Assay [2] is filed under the species Mus musculus. Kind of assay: Agonist effect in the electrically stimulated mouse vas deferens. (CL95%); Inactive at 10 uM. In outline: as §1
For assay [3], the species on record is Mus musculus. Description: Antagonist effect in the electrically stimulated mouse vas deferens; Inactive at 10 uM.
Assay [4] is filed under the species Mus musculus. Description: The maximal effect induced by an agonist expressed as percent inhibition of electrically induced twitches. In outline:
as §1

The species named for assay [5] is Mus musculus. Kind of assay: Agonist effect in the electrically stimulated mouse vas deferens. (CL95%). Put shortly: as §1
The species entered for assay [6] is Mus musculus. Kind of assay: Agonist effect in the electrically stimulated mouse vas deferens.;I = Inactive at 10 uM. Put shortly: as §1
The species entered for assay [7] is Mus musculus. Description: The maximal effect induced by an agonist expressed as percent inhibition of electrically induced twitches;I = Inactive at 10 uM. Put shortly: as §1
The species named for assay [8] is Mus musculus. Kind of assay: Antagonist effect in the electrically stimulated mouse vas deferens;I = Inactive at 10 uM.
The species named for assay [9] is Mus musculus. Description: Antagonist effect in the electrically stimulated mouse vas deferens. The note with it: read-out: pA2 (converted).
The species named for assay [10] is Mus musculus. Description: The maximal effect induced by an agonist expressed as percent inhibition of electrically induced twitches. In outline: as §1

Results on 15 compounds are retold here after ChEMBL document CHEMBL1131073, “Structure-activity study of the nociceptin(1-13)-NH2 N-terminal tetrapeptide and discovery of a nociceptin receptor antagonist” (J Med Chem, 1998).

The EC50 is the midpoint of the concentration-response curve. A higher EC50 goes with a less potent agent.

Active and inactive are the calls of the source. The rule behind the calls is not given here. Numbered stars: 1 amine (or outer) side, 2 acyl side, 3 side chain; on linkers, the order of the positions; unused ones are H or OH. Square brackets hold non-standard residues; d marks the D form. Peptide text beside a SMILES is read from it. X1 = N[C@@H](Cc1ccccc1)CN(CC(=O)[*:2])[*:1]; Ava = NCCCCC(=O)O; GABA = NCCCC(=O)O; βAla = NCCC(=O)O

In the case of H-FFTGARKSARK-NH2, the Emax result in the assay listed under Mus musculus [1] is “inactive”. In the assay filed under Mus musculus [2], the “Log EC50” value was “inactive”. Further, the pA2 entry in the assay filed under Mus musculus [3] was “inactive”.

H-FGFFTGARKSARK-NH2: in the assay listed under Mus musculus [1], the Emax entry was “inactive”. In addition, the “Log EC50” value in the assay listed under Mus musculus [2] is “inactive”. Besides, the pA2 entry in the assay listed under Mus musculus [3] is “inactive”.

For the compound H-FGGGFTGARKSARK-NH2, the Emax in the assay filed under Mus musculus [4] is listed as -73. Besides, the pA2 entry in the assay listed under Mus musculus [3] was “inactive”. Moreover, it took 3240 nM to reach a half-maximal effect in the assay filed under Mus musculus [5] (EC50).

`C[C@H](NC(=O)CNC(=O)[C@@H](NC(=O)[C@H](Cc1ccccc1)NC(=O)CNC(=O)[C@@H](Cc1ccccc1)NC(=O)[C@@H](N)Cc1ccccc1)[C@@H](C)O)C(=O)N[C@@H](CCCN=C(N)N)C(=O)N[C@@H](CCCCN)C(=O)N[C@@H](CO)C(=O)N[C@@H](C)C(=O)N[C@@H](CCCN=C(N)N)C(=O)N[C@@H](CCCCN)C(N)=O`: the “Log EC50” value in the assay listed under Mus musculus [6] is “inactive”. In addition, in the assay filed under Mus musculus [7], the Emax entry was “inactive”. In addition, the pA2 entry in the assay filed under Mus musculus [8] is “inactive”.

Consider `C[C@H](NC(=O)CNC(=O)[C@@H](NC(=O)[C@H](Cc1ccccc1)NC(=O)CCCCNC(=O)[C@@H](N)Cc1ccccc1)[C@@H](C)O)C(=O)N[C@@H](CCCN=C(N)N)C(=O)N[C@@H](CCCCN)C(=O)N[C@@H](CO)C(=O)N[C@@H](C)C(=O)N[C@@H](CCCN=C(N)N)C(=O)N[C@@H](CCCCN)C(N)=O` (H-F[Ava]FTGARKSARK-NH2), for which, in the assay listed under Mus musculus [1], the Emax result was “inactive”. The “Log EC50” value in the assay filed under Mus musculus [2] was “inactive”. The pA2 entry in the assay listed under Mus musculus [3] was “inactive”.

Take H-FPFTGARKSARK-NH2: the Emax entry in the assay filed under Mus musculus [1] is “inactive”. In the assay filed under Mus musculus [2], the “Log EC50” value was “inactive”. Further, in the assay filed under Mus musculus [3], the pA2 result is “inactive”.

With `C[C@H](NC(=O)CNC(=O)[C@@H](NC(=O)C(Cc1ccccc1)NC(=O)CNC(=O)CNC[C@H](N)Cc1ccccc1)[C@@H](C)O)C(=O)N[C@@H](CCCN=C(N)N)C(=O)N[C@@H](CCCCN)C(=O)N[C@@H](CO)C(=O)N[C@@H](C)C(=O)N[C@@H](CCCN=C(N)N)C(=O)N[C@@H](CCCCN)C(N)=O` (stereo in doubt), the Emax result in the assay listed under Mus musculus [1] is “inactive”. Also, the “Log EC50” value in the assay listed under Mus musculus [2] is “inactive”. Further, the pA2 entry in the assay filed under Mus musculus [3] was “inactive”.

Take `C[C@H](NC(=O)CNC(=O)[C@@H](NC(=O)[C@H](Cc1ccccc1)NC(=O)CCNC(=O)[C@@H](N)Cc1ccccc1)[C@@H](C)O)C(=O)N[C@@H](CCCN=C(N)N)C(=O)N[C@@H](CCCCN)C(=O)N[C@@H](CO)C(=O)N[C@@H](C)C(=O)N[C@@H](CCCN=C(N)N)C(=O)N[C@@H](CCCCN)C(N)=O` (H-F[βAla]FTGARKSARK-NH2): in the assay filed under Mus musculus [1], the Emax entry is “inactive”. Moreover, the “Log EC50” value in the assay listed under Mus musculus [2] is “inactive”. In addition, the pA2 result in the assay listed under Mus musculus [3] was “inactive”.

With `C[C@H](NC(=O)CNC(=O)[C@@H](NC(=O)[C@H](Cc1ccccc1)NC(=O)CNC(=O)[C@H](Cc1ccccc1)NC(=O)[C@@H](N)Cc1ccccc1)[C@@H](C)O)C(=O)N[C@@H](CCCN=C(N)N)C(=O)N[C@@H](CCCCN)C(=O)N[C@@H](CO)C(=O)N[C@@H](C)C(=O)N[C@@H](CCCN=C(N)N)C(=O)N[C@@H](CCCCN)C(N)=O`, the “Log EC50” value in the assay listed under Mus musculus [6] was “inactive”. The Emax entry in the assay filed under Mus musculus [7] is “inactive”. The pA2 entry in the assay filed under Mus musculus [8] is “inactive”.

As for `C[C@H](NC(=O)CNC(=O)[C@@H](NC(=O)[C@H](Cc1ccccc1)NC(=O)CCCNC(=O)[C@@H](N)Cc1ccccc1)[C@@H](C)O)C(=O)N[C@@H](CCCN=C(N)N)C(=O)N[C@@H](CCCCN)C(=O)N[C@@H](CO)C(=O)N[C@@H](C)C(=O)N[C@@H](CCCN=C(N)N)C(=O)N[C@@H](CCCCN)C(N)=O` (H-F[GABA]FTGARKSARK-NH2), the Emax entry in the assay listed under Mus musculus [1] was “inactive”. The “Log EC50” value in the assay listed under Mus musculus [2] was “inactive”. Further, the pA2 entry in the assay filed under Mus musculus [3] is “inactive”.

`CC(NC(=O)CNC(=O)[C@@H](NC(=O)[C@H](Cc1ccccc1)NC(=O)CNC(=O)C(C)NC(=O)[C@@H](N)Cc1ccccc1)[C@@H](C)O)C(=O)N[C@@H](CCCN=C(N)N)C(=O)N[C@@H](CCCCN)C(=O)N[C@@H](CO)C(=O)NC(C)C(=O)N[C@@H](CCCN=C(N)N)C(=O)N[C@@H](CCCCN)C(N)=O` (stereo in doubt): the Emax in the assay listed under Mus musculus [4] is listed as -81. Besides, the EC50 in the assay listed under Mus musculus [5] is 1000 nM.

Regarding `C[C@H](NC(=O)CNC(=O)[C@@H](NC(=O)[C@H](Cc1ccccc1)NC(=O)CNC(=O)CNC[C@@H](N)Cc1ccccc1)[C@@H](C)O)C(=O)N[C@@H](CCCN=C(N)N)C(=O)N[C@@H](CCCCN)C(=O)N[C@@H](CO)C(=O)N[C@@H](C)C(=O)N[C@@H](CCCN=C(N)N)C(=O)N[C@@H](CCCCN)C(N)=O` (H-[X1]GFTGARKSARK-NH2), in the assay listed under Mus musculus [1], the Emax result was “inactive”. Further, the “Log EC50” value in the assay filed under Mus musculus [2] was “inactive”. In the assay filed under Mus musculus [9], the Kb is 178 nM.

`C[C@H](NC(=O)CNC(=O)[C@@H](NC(=O)[C@H](Cc1ccccc1)NC(=O)CNC(=O)CNC(=O)[C@@H](N)Cc1ccccc1)[C@@H](C)O)C(=O)N[C@@H](CCCNC(=N)N)C(=O)N[C@@H](CCCCN)C(=O)N[C@@H](CO)C(=O)N[C@@H](C)C(=O)N[C@@H](CCCNC(=N)N)C(=O)N[C@@H](CCCCN)C(N)=O`: the Emax in the assay filed under Mus musculus [4] is listed as -84.

Consider `C[C@H](NC(=O)CNC(=O)[C@@H](NC(=O)[C@H](Cc1ccccc1)NC(=O)[C@@H](Cc1ccccc1)NC(=O)CNC(=O)[C@@H](N)Cc1ccccc1)[C@@H](C)O)C(=O)N[C@@H](CCCN=C(N)N)C(=O)N[C@@H](CCCCN)C(=O)N[C@@H](CO)C(=O)N[C@@H](C)C(=O)N[C@@H](CCCN=C(N)N)C(=O)N[C@@H](CCCCN)C(N)=O` (H-FG[dF]FTGARKSARK-NH2), for which the Emax in the assay listed under Mus musculus [10] was -75. Moreover, the pA2 entry in the assay filed under Mus musculus [3] was “inactive”. Also, the 50% effective concentration (EC50) in the assay filed under Mus musculus [5] was 2090 nM.

As for `CC(C)C[C@H](NC(=O)[C@H](CCCCN)NC(=O)[C@H](CCCNC(=N)N)NC(=O)[C@H](C)NC(=O)[C@H](CO)NC(=O)[C@H](CCCCN)NC(=O)[C@H](CCCNC(=N)N)NC(=O)[C@H](C)NC(=O)CNC(=O)[C@@H](NC(=O)[C@H](Cc1ccccc1)NC(=O)CNC(=O)CNC(=O)[C@@H](N)Cc1ccccc1)[C@@H](C)O)C(=O)N[C@@H](C)C(=O)N[C@@H](CC(N)=O)C(=O)N[C@@H](CCC(N)=O)C(=O)O` [NOCICEPTIN], the Emax in the assay listed under Mus musculus [4] is listed as -83.
